pIC50: −log10 of the molar value. Where two headings read alike, the source gives them in different places. Marks after values point to notes of the source that are not given here.
Key:
[1] = patients with advanced non-small cell lung, breast, colon, and pancreatic cancers; diarrhea, nausea, asthenia, rash, anorexia; cited from earlier work
MSTO211H cells [2] = experiment: WST-1 cell proliferation assay, MSTO211H; type: cell-based, human; details: 72 h, read-out: IC50 against MSTO211H cells
Outline: (§1)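 Cells at 1×10^4 per well in RPMI-1640/10% FBS were exposed for 72 h to test compound at 20 to 200 μM, with DMSO final 1.0%. Vehicle controls received matching DMSO. WST-1 reagent was then added, and absorbance was read at 450 nm against a 690 nm reference. IC50 was taken from the dose-response; means ± SD.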

EHMES-10 cells [3] = experiment: DNA fragmentation assay; type: cell-based, human; details: EHMES-10, single agent, 24 h, dose-dependent
Outline: (§2)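 Apoptosis was scored after 24 h exposure to either MEK or PI3K inhibitor or their combination, in RPMI-1640/10% FBS with DMSO final 1.0%. Cytoplasmic histone-associated DNA fragments were quantified with the Cell Death Detection ELISA kit. Means ± SD, ANOVA with Dunnett's test.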

MSTO211H cells [4] = experiment: DNA fragmentation assay; type: cell-based, human; details: single agent, 24 h, dose-dependent
Outline: as §2

EHMES-10 cells [5] = experiment: Orthotopic implantation model, EHMES-10 cells in SCID mice; type: in vivo; details: for Pleural effusion Incidence / Thoracic tumor Incidence: day 30; for Pleural effusion Volume / Thoracic tumor Weight: day 30, median (range); for survival time compared to control group: P<0.01
Outline: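 Male SCID mice aged 6–8 weeks received 3×10^6 EHMES-10 cells in PBS into the thoracic cavity. On day 7 they were randomized, […], to vehicle (40% DMSO in PBS), MEK inhibitor (20, 30, 40 mg/kg), PI3K inhibitor (12.5, 25, 50 mg/kg) or 30 + 25 mg/kg combined, given i.p. twice weekly. Mice were killed on day 30; tumor weighed, effusion volume measured. Medians (ranges), Mann-Whitney; survival by Kaplan-Meier/log-rank.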

MSTO211H cells [6] = experiment: Cell cycle analysis; type: cell-based, human; details: 24 h; for percentage of cells in sub-G1 phase compared to control: 80 μM each agent; for G1-phase population compared to control: 80 μM, P<0.05
Outline: (§3)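 Cells grown in RPMI-1640 with 10% FBS at 37°C and 5% CO2 were exposed to 80 μM MEK inhibitor, 80 μM PI3K inhibitor or both for 24 h (DMSO final 1.0%). They were then trypsinized, and nuclei were stained with propidium iodide (CycleTest Plus kit). Phase profiles came from FACScan flow cytometry. Three independent runs; means ± SD, ANOVA with Dunnett's test.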

[7] = cited from earlier work
EHMES-10 cells [8] = experiment: Cell cycle analysis; type: cell-based, human; details: 24 h; for percentage of cells in sub-G1 phase compared to control: EHMES-10, 80 μM each agent; for G1-phase population compared to control: EHMES-10, 80 μM, P<0.05
Outline: as §3

EHMES-10 cells [9] = experiment: Western blot analysis of cultured EHMES-10 cells; type: cell-based, human; details: EHMES-10, 80 μM, 24 h
Outline: (§4)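 Cultured cells received 80 μM MEK inhibitor and/or 80 μM PI3K inhibitor for 24 h. Lysates were cleared at 15,000 × g, 15 min, 4°C, resolved on 7.5–15% gels, transferred to nitrocellulose and immunoblotted; three independent experiments.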

EHMES-10 cells [10] = type: in vivo, SCID mice; details: thoracic tumors, day 30; for expression of p27kip1 and 89 kDa cleaved PARP (western blot of tumors): 30 mg/kg U0126, 25 mg/kg LY294002 or combination
Outline: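 Thoracic tumors were excised on day 30 from SCID mice given i.p. test compounds twice weekly in 40% DMSO/PBS. Paraffin sections were immunostained for phospho-ERK1/2, phospho-Akt and p27kip1 (Envision method, Fuchsin+ chromogen). Tumor homogenates were lysed in Tris/NaCl/Triton/NaF/Na3VO4 buffer, cleared at 15,000 × g, separated on 7.5–15% gels and immunoblotted.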

MSTO211H cells [11] = experiment: Western blot analysis of cultured MSTO211H cells; type: cell-based, human; details: 80 μM, 24 h
Outline: as §4

EHMES-10 cells [12] = experiment: WST-1 cell proliferation assay, EHMES-10; type: cell-based, human; details: 72 h, read-out: IC50 against EHMES-10 cells
Outline: as §1

[13] = Side effects in EHMES-10 cell-bearing SCID mice; type: in vivo; details: day 30, median (range)
[14] = 25 mg/kg LY294002, alone or with 30 mg/kg U0126
[15] = 30 mg/kg U0126, alone or with 25 mg/kg LY294002

## O=C(NOCC1CC1)c1ccc(F)c(F)c1Nc1ccc(I)cc1Cl [CI-1040]
[1]
  toxicities in patients: mild or moderate toxicities

## O=c1cc(N2CCOCC2)oc2c(-c3ccccc3)cccc12 [LY294002]
MSTO211H cells [2]; Homo sapiens, MSTO-211H
  pIC50: 4.52
EHMES-10 cells [3]
  apoptosis by DNA fragmentation analysis: induced apoptosis
MSTO211H cells [4]
  apoptosis by DNA fragmentation analysis: induced apoptosis
EHMES-10 cells [5]; 25 mg/kg i.p. twice/week
  Pleural effusion Incidence: 1/5
  Thoracic tumor Incidence: 3/5
  Pleural effusion Volume: 0 (0–10)^a μl
  Thoracic tumor Weight: 69.1 (0–481.6)^a mg
EHMES-10 cells [5]; 50 mg/kg i.p. twice a week
  survival time compared to control group: significantly prolonged
EHMES-10 cells [5]; 50 mg/kg i.p. twice/week
  Pleural effusion Incidence: 0/5
  Thoracic tumor Incidence: 2/5
  Pleural effusion Volume: 0 (−)^a μl
  Thoracic tumor Weight: 0 (0–41)^a mg
MSTO211H cells [6]
  percentage of cells in sub-G1 phase compared to control: significantly increased
  G1-phase population compared to control: significantly increased
[7]; administration reduced to three days per week
  side effects: side effects were not shown
[7]; daily intraperitoneal 100 mg/kg, mice with ovarian cancer
  side effects: body weight loss and dry skin
EHMES-10 cells [8]
  percentage of cells in sub-G1 phase compared to control: significantly increased
  G1-phase population compared to control: significantly increased
EHMES-10 cells [9]
  HIF1α and VEGF expression: inhibited
  cyclin D1 expression: decrease
  level of 89 kDa cleaved PARP: increased
  levels of phospho-Bad and procaspase 3: decreased
  phosphorylation of Akt, p70S6K, S6 and GSK3β: suppressed
EHMES-10 cells [10]; [14]
  Akt phosphorylation (western blot of tumors): inhibited
  phospho-Akt-positive tumor cells (immunohistochemistry): reduced
EHMES-10 cells [10]
  expression of p27kip1 and 89 kDa cleaved PARP (western blot of tumors): increased
MSTO211H cells [11]
  level of 89 kDa cleaved PARP: increased
  levels of phospho-Bad and procaspase 3: decreased
EHMES-10 cells [12]; Homo sapiens
  pIC50: 4.68
[13]; 25 mg/kg i.p. twice/week
  ALT: 19 (15–72) IU/l
  AST: 46 (37–117) IU/l
  BUN: 20.2 (17.9–23.0) mg/dl
  Cre: 0.11 (0.06–0.20) mg/dl
  TP (serum total protein): 4.3 (3.9–5.6) g/dl
  Weight (body weight): 25.4 (24.4–26.3) g
[13]; 50 mg/kg i.p. twice/week
  ALT: 25 (16–42) IU/l
  AST: 51 (46–92) IU/l
  BUN: 21.0 (16.4–23.2) mg/dl
  Cre: 0.09 (0.07–0.12)^a mg/dl
  TP (serum total protein): 4.4 (3.9–5.6) g/dl
  Weight (body weight): 24.4 (22.7–26.3) g

## N#CC(=C(/N)Sc1ccccc1N)/C(C#N)=C(/N)Sc1ccccc1N [U0126]
MSTO211H cells [2]; WST-1 assay
  pIC50: 4.41
EHMES-10 cells [3]
  apoptosis by DNA fragmentation analysis: induced apoptosis
MSTO211H cells [4]
  apoptosis by DNA fragmentation analysis: induced apoptosis
EHMES-10 cells [5]; 30 mg/kg i.p. twice a week
  survival time compared to control group: significantly prolonged
EHMES-10 cells [5]; 30 mg/kg i.p. twice/week
  Pleural effusion Incidence: 1/5
  Thoracic tumor Incidence: 4/5
  Pleural effusion Volume: 0 (0–100)^a μl
  Thoracic tumor Weight: 31.3 (0–59.2)^a mg
EHMES-10 cells [5]; 40 mg/kg i.p. twice a week
  survival time compared to control group: significantly prolonged
EHMES-10 cells [5]; 40 mg/kg i.p. twice/week
  Pleural effusion Incidence: 0/5
  Thoracic tumor Incidence: 3/5
  Pleural effusion Volume: 0 (−)^a μl
  Thoracic tumor Weight: 14.6 (0–191.3)^a mg
MSTO211H cells [6]
  percentage of cells in sub-G1 phase compared to control: significantly increased
  G1-phase population compared to control: significantly increased
EHMES-10 cells [8]
  percentage of cells in sub-G1 phase compared to control: significantly increased
  G1-phase population compared to control: significantly increased
EHMES-10 cells [9]
  HIF1α and VEGF expression: decreased
  cyclin D1 expression: decrease
  level of 89 kDa cleaved PARP: increased
  levels of phospho-Bad and procaspase 3: decreased
  phosphorylation of ERK1/2 and p90RSK: blocked
EHMES-10 cells [10]
  expression of p27kip1 and 89 kDa cleaved PARP (western blot of tumors): increased
EHMES-10 cells [10]; [15]
  ERK1/2 phosphorylation (western blot of tumors): inhibited
  phospho-ERK1/2-positive tumor cells (immunohistochemistry): reduced
MSTO211H cells [11]
  cyclin D1 expression: decrease
  level of 89 kDa cleaved PARP: increased
  levels of phospho-Bad and procaspase 3: decreased
EHMES-10 cells [12]; WST-1 assay
  pIC50: 4.18
[13]; 30 mg/kg i.p. twice/week
  ALT: 30 (20–60) IU/l
  AST: 48 (44–64) IU/l
  BUN: 22.2 (15.4–24.0) mg/dl
  Cre: 0.10 (0.08–0.15) mg/dl
  TP (serum total protein): 4.3 (4.0–5.0) g/dl
  Weight (body weight): 24.1 (23.5–27.2) g
[13]; 40 mg/kg i.p. twice/week
  ALT: 45 (31–80) IU/l
  AST: 75 (53–111) IU/l
  BUN: 19.1 (15.3–22.1) mg/dl
  Cre: 0.07 (0.05–0.12)^a mg/dl
  TP (serum total protein): 5.0 (4.4–6.6) g/dl
  Weight (body weight): 24.9 (23.3–25.9) g

Reference: publication PMC3582904 (International Journal of Oncology, 2012)
